In PubChem BioAssay AID624290 (Broad Institute, 2012):
“And” between values parts separate entries of the source, which are not always exact repeats. Identical values can stand only once. The source made the active and inactive calls.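 The calls were made as follows: active = compounds dimming the MITF-driven luciferase signal, with fitted AC50 at most twice the top tested dose; inconclusive = flat curves with moderate signal drop, or poor-quality fits; inactive = the rest.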

test system: SK-MEL-5 TRPM1-promoter luciferase reporter, 24 h; assay: TRPM1 promoter luciferase signal reduction, dose response, MITF inhibitor project, cell-based, SK-MEL-5, dry powder samples, set 2 (AID 624290); conditions: not given
Procedure, shortened: (§1)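 System: TRPM1 promoter–luciferase reporter stably expressed in SK-MEL-5 melanoma cells / Schedule: 24 h compound exposure at 37 °C / Measured by: luciferase luminescence with SteadyGlo reagent, 5 min room-temperature incubation / Evaluation: luminescence change reflecting TRPM1 promoter activity, decrease as inhibition / Controls: parthenolide positive control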

Compound	AC50
O=C(NC1=C(N2CCN(c3ccccc3)CC2)C(=O)c2ccccc2C1=O)c1ccccc1	17.1 µM
NC1=C(c2ccccc2)C(=O)c2ccccc2C1=O	5.86 µM
COc1ccc(C(=O)NC2=C(c3ccc(OC)cc3)C(=O)c3ccccc3C2=O)cc1	5.86 µM
COc1ccc(C2=C(NC(=O)c3ccc(Cl)cc3)C(=O)c3ccccc3C2=O)cc1	12.2 µM
C=CCNC1=C(NS(=O)(=O)c2ccc(Br)cc2)C(=O)c2ccccc2C1=O	6.19 µM
CN1CCN(C2=C(NS(=O)(=O)c3ccccc3)C(=O)c3ccccc3C2=O)CC1	0.984 µM
COc1ccc(C2=C(NC(=O)c3ccc(OC)cc3-c3cccc(OC)c3)C(=O)c3ccccc3C2=O)cc1	> 70 µM (inactive)
C=CCNC1=C(NCCCN(CC)CC)C(=O)c2ccccc2C1=O	2.17 µM
O=C(NC1=C(c2ccc(OC(F)(F)F)cc2)C(=O)c2ccccc2C1=O)c1ccco1	14.8 µM
CCN(CC)CCCNC1=C(Nc2ccccc2)C(=O)c2ccccc2C1=O	2.01 µM
CC1CCN(CC(CS(=O)(=O)c2ccc([N+](=O)[O-])cc2)N2CCC(C)CC2)CC1 (stereo not drawn)	3.87 µM
COc1cccc(C2=C(NC(=O)c3ccccc3)C(=O)c3ccccc3C2=O)c1	13.4 µM
CN1CCN(C2=C(NS(=O)(=O)c3ccc(Br)cc3)C(=O)c3ccccc3C2=O)CC1	1.59 µM
O=C1C(Nc2ccccc2)=C(N2CCOCC2)C(=O)c2ccccc21	7.25 µM and 6.91 µM
O=C1C=C(Nc2ccccc2)C(=O)c2ccccc21	4.03 µM
O=C1C(NS(=O)(=O)c2ccc(Br)cc2)=C(N2CCN(c3ccccc3)CC2)C(=O)c2ccccc21	21.3 µM
CCN1CCN(C2=C(NC(=O)c3ccccc3)C(=O)c3ccccc3C2=O)CC1	0.714 µM
CCN(CC)CCCNC1=C(N(C)C(C)=O)C(=O)c2ccccc2C1=O	0.823 µM
Cc1nc2ccccc2n1/N=C/c1ccc([N+](=O)[O-])s1	1.98 µM
O=C(NC1=C(c2ccccc2)C(=O)c2ccccc2C1=O)c1ccc(Br)cc1	9.43 µM
C=CCNC1=C(N(C)C(C)=O)C(=O)c2ccccc2C1=O	0.0779 µM
C=CCNC1=C(N2CCCCC2)C(=O)c2ccccc2C1=O	0.614 µM
O=C1C(NS(=O)(=O)c2ccc(Br)cc2)=C(N2CCCCC2)C(=O)c2ccccc21	10.5 µM
C=CCNC1=C(NC(=O)c2ccccc2)C(=O)c2ccccc2C1=O	17.5 µM
C=CCNC1=C(Cl)C(=O)c2ccccc2C1=O	2.22 µM and 1.94 µM
O=C(NC1=C(Cl)C(=O)c2ccccc2C1=O)c1ccccc1	0.806 µM
COc1ccc(C(=O)NC2=C(c3ccccc3)C(=O)c3ccccc3C2=O)cc1	4.99 µM

test system: not listed separately; assay: as above; conditions: SK-MEL-5 TRPM1-promoter luciferase reporter, 24 h; at 35 µM (top of the series)
Procedure, shortened: as §1

Compound	activity change, negative = inhibition
O=C(NC1=C(N2CCCCC2)C(=O)c2ccccc2C1=O)c1ccc(Br)cc1	-0.221% (inactive)
